# Laboratory results published in ChEMBL document CHEMBL1125359, “omega-[(4,6-Diphenyl-2-pyridyl)oxy]alkanoic acid derivatives: a new family of potent and orally active LTB4 antagonists” (J Med Chem, 1992).
# pIC50: −log10 of the molar value.
# Columns and labels:
# [1] = biological target: T1, Leukotriene B4 receptor 1 (Homo sapiens, UniProt Q15722); experiment: Inhibition of [3H]-LTB4 binding to Leukotriene B4 receptor in the human polymorphonuclear leukocytes.
# In short: (§1)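 PMNs from normal donors' peripheral blood, isolated by dextran T500 sedimentation, Ficoll-Hypaque centrifugation and hypotonic lysis. Cells incubated with 0.5 nM [3H]LTB4 (173 Ci/mmol) for 15 min at 0 °C across a range of compound concentrations. Percent inhibition of specific binding measured; IC50 derived graphically, mean of three replicates, mostly on one cell preparation.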
# [2] = biological target: T1, Leukotriene B4 receptor 1; experiment: Inhibition of LTB4-induced elastase release in human polymorphonuclear leukocytes; assay type: functional, cell-based
# [3] = biological target: Leukotriene B4 receptor 1 (Cavia porcellus); experiment: Inhibition of [3H]LTB4 binding to Leukotriene B4 receptor in the guinea pig spleen membranes.
# [4] = biological target: T1, Leukotriene B4 receptor 1; experiment: Inhibition of [3H]LTB4 binding to Leukotriene B4 receptor of human polymorphonuclear leukocytes; in short: as §1
# T1 sequence (Q15722 whole entry): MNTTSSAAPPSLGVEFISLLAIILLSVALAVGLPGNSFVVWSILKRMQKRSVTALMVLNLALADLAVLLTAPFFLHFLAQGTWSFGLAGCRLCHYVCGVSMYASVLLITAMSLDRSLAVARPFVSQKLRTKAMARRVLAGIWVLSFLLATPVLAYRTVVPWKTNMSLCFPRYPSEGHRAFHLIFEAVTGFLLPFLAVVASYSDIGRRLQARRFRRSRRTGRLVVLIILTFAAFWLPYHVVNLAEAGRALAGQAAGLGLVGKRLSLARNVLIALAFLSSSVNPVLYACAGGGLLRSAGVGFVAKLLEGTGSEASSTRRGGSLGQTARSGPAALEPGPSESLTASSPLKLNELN
SMILES,pIC50 [1],pIC50 [2],pIC50 [3],pIC50 [4]
CC(CCCCOc1cc(-c2ccccc2)cc(-c2ccccc2F)n1)C(=O)O (centres undefined),7.74,7.15,,
O=C(O)CCCCCOc1cc(-c2ccc(NC(=O)C(F)(F)F)cc2)cc(-c2ccccc2)n1,,< 5.00,,
CC(C)(CCCCOc1cc(-c2ccccc2)cc(-c2ccccc2)n1)c1nnn[nH]1,7.70,8.10,,
O=C(O)CCCCCOc1cc(-c2ccccc2)cc(-c2ccc(F)cc2)n1,7.52,< 5.00,,
O=C(O)CCCCCOc1cc(-c2ccc3c(c2)OCO3)cc(-c2ccccc2)n1,8.22,5.70,,
CC(CCCCOc1cc(-c2ccc3c(c2)OCO3)cc(-c2ccccc2)n1)C(=O)O (centres undefined),8.18,6.92,,
O=C(O)CCCCCOc1cc(-c2ccc([N+](=O)[O-])cc2)cc(-c2ccccc2)n1,6.22,,,
COc1ccc(/C=C/CCCCOc2ccc(C(=O)c3cccc(C(=O)O)c3)cc2CCC(=O)O)cc1,,6.00,8.70,
CC(CCCCOc1cc(-c2ccccc2)cc(-c2ccccc2)n1)C(=O)O (centres undefined),7.52,7.66,,
CC(C)(CCCCOc1cc(-c2ccc(N)cc2)cc(-c2ccccc2)n1)C(=O)O,8.02,7.82,,
CC(CCCCOc1cc(-c2ccc3c(c2)OCO3)cc(-c2ccccc2Cl)n1)C(=O)O (centres undefined),7.92,7.92,,
O=C(O)CCCCCOc1cc(-c2ccccc2Cl)cc(-c2ccccc2)n1,,< 5.00,,
CC(CCCCOc1cc(-c2ccccc2)cc(-c2ccccc2Cl)n1)C(=O)O (centres undefined),,7.40,,8.22

# Second part, the compound after the results:
pIC50 [1],pIC50 [2],pIC50 [3],pIC50 [4],SMILES
7.00,6.00,,,COC(=O)CCCCCOc1cc(-c2ccccc2)cc(-c2ccccc2)n1
7.52,5.70,,,O=C(O)CCCCCOc1cc(-c2ccccc2)cc(-c2ccccc2)n1
6.82,,,,NC(=O)CCCCCOc1cc(-c2ccccc2)cc(-c2ccccc2)n1
6.52,4.70,,,O=C(O)CCCCOc1cc(-c2ccccc2)cc(-c2ccccc2)n1
7.82,5.60,,,O=C(O)CCCCCCOc1cc(-c2ccccc2)cc(-c2ccccc2)n1
7.22,7.00,,,CC(C)(CCCCCCOc1cc(-c2ccccc2)cc(-c2ccccc2)n1)C(=O)O
